Data as given in ChEMBL document CHEMBL4480390, “Cink4T, a quinazolinone-based dual inhibitor of Cdk4 and tubulin polymerization, identified via ligand-based virtual screening, for efficient anticancer therapy” (Eur J Med Chem, 2019).
Activity calls are given as the source filed them. The rule behind the calls is not given here.

How the values were obtained:
Cytochrome P450 1A2 = molecular target: T1, Cytochrome P450 1A2 (Homo sapiens, UniProt P05177); experiment: Inhibition of recombinant human CYP1A2 expressed in baker's yeast-derived microsomes using 3-cyano-7-ethoxycoumarin as substrate by fluorescence assay; assay type: ADME
T1 sequence (P05177 whole entry): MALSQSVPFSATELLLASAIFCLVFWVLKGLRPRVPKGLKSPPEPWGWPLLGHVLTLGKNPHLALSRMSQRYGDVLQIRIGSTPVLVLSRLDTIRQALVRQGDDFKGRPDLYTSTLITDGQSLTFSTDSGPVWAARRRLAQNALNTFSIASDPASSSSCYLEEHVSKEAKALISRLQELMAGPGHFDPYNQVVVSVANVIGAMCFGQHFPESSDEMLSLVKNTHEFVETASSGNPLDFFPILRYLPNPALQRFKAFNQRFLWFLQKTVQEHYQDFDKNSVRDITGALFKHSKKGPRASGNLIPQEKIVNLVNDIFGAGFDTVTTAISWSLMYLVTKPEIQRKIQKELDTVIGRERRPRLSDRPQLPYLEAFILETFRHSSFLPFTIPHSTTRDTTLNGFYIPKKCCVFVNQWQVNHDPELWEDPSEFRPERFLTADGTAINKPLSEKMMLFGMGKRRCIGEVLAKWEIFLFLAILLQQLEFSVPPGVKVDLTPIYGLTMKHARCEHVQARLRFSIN

Tubulin (Sus scrofa) = Tubulin (Sus scrofa) (UniProt P02554+P02550); experiment: Inhibition of porcine tubulin polymerization at 5 uM incubated for 1 min by fluorescence based assay; assay type: protein assay
Summary of the method: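 Compounds added from 10x stocks in duplicate and warmed at 37°C ≤1 min. Ice-cold tubulin pre-mix then added. Fluorescent reporter read at ex 360/em 460 nm for 60 min. Paclitaxel served as enhancer control, CaCl2 as inhibitor control.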

Calu-1 [1] = experiment: Cell cycle arrest in human Calu1 cells assessed as increase in accumulation at S phase at 1.8 uM treated 18 hrs post serum-starvation measured after 18 hrs in presence of fresh medium containing FBS by propidium iodide staining based flow cytometry relative to control; assay type: functional
A549 [2] = experiment: Cell cycle arrest in human A549 cells assessed as accumulation at S phase at 1.6 uM measured after 18 hrs by propidium iodide staining based flow cytometry (reference value: 21%); assay type: functional
A549 [3] = experiment: cells; details: Homo sapiens, A549, 72 h
MDA-MB-468 = experiment: Cell cycle arrest in human MDA-MB-468 cells assessed as ratio of G1 to S phase at 10.85 uM measured after 18 hrs by propidium iodide staining based flow cytometry (reference value: 2.17); assay type: functional
A549 [4] = experiment: Cell cycle arrest in human A549 cells assessed as accumulation at G2/M phase at 1.6 uM treated 32 hrs post mimosine addition measured after 18 hrs in presence of fresh medium by propidium iodide staining based flow cytometry (reference value: 14%); assay type: functional
A549 [5] = experiment: Cell cycle arrest in human A549 cells assessed as ratio of G1 to S phase at 0.8 uM measured after 18 hrs by propidium iodide staining based flow cytometry (reference value: 2.7); assay type: functional
A549 [6] = experiment: Cell cycle arrest in human A549 cells assessed as ratio of G1 to S phase at 1.6 uM measured after 18 hrs by propidium iodide staining based flow cytometry (reference value: 2.7); assay type: functional
A549 [7] = experiment: Cell cycle arrest in human A549 cells assessed as accumulation at G2/M phase at 1.6 uM measured after 18 hrs by propidium iodide staining based flow cytometry (reference value: 18%); assay type: functional
[8] = molecular target: Cyclin-dependent kinase 4/cyclin D1 (Homo sapiens, UniProt P11802); experiment: Inhibition of recombinant human N-terminal GST-tagged CDK4 (S4 to E303 residues)/Cyclin D1 (Q4 to I295 residues) expressed in sf9 cells using RBCTF as substrate measured after 1 hr by ADP-glo luminescence assay
Summary of the method: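 ADP-Glo luminescence assay of Cdk4–cyclin D1 with RBCTF substrate, 200 ng enzyme, ATP 125 µM (2.5x working mix), Tris/MgCl2/BSA/DTT/MnCl2 buffer, 1 h at 21°C, then two 40-min reagent steps. IC50 from a four-parameter variable-slope sigmoidal fit of inhibition against concentration; mean ± SD from three independent experiments.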

[9] = molecular target: Cyclin-dependent kinase 1/cyclin B1 (Homo sapiens, UniProt P06493); experiment: Inhibition of recombinant human N-terminal GST/His6-tagged CDK1 (M1 to M297 residues)/CyclinB1 (M1 to V433 residues) expressed in Sf9 insect cells using RBCTF as substrate measured after 1 hr by ADP-glo luminescence assay
Calu-1 [10] = experiment: cells; details: Homo sapiens, Calu-1, 72 h
Calu-1 [11] = experiment: Cell cycle arrest in human Calu1 cells assessed as increase in accumulation at S phase at 0.9 uM treated 18 hrs post serum-starvation measured after 18 hrs in presence of fresh medium containing FBS by propidium iodide staining based flow cytometry relative to control; assay type: functional
T47D [12] = experiment: Cell cycle arrest in human T47D cells assessed as increase in accumulation at S phase at 1.5 uM treated 18 hrs post serum-starvation measured after 18 hrs in presence of fresh medium containing FBS by propidium iodide staining based flow cytometry relative to control; assay type: functional
A549 [13] = experiment: Cell cycle arrest in human A549 cells assessed as accumulation at S phase at 0.8 uM measured after 18 hrs by propidium iodide staining based flow cytometry (reference value: 21%); assay type: functional
A549 [14] = experiment: Cell cycle arrest in human A549 cells assessed as ratio of G1 to S phase at 0.8 uM treated 32 hrs post mimosine addition measured after 18 hrs in presence of fresh medium by propidium iodide staining based flow cytometry (reference value: 2.5); assay type: functional
T47D [15] = experiment: Cell cycle arrest in human T47D cells assessed as accumulation at sub-G1 phase at 0.75 uM measured after 18 hrs by propidium iodide staining based flow cytometry relative to control; assay type: functional
T47D [16] = experiment: Cell cycle arrest in human T47D cells assessed as ratio of G1 to S phase at 1.5 uM measured after 18 hrs by propidium iodide staining based flow cytometry (reference value: 2.65); assay type: functional

IC50 (Cytochrome P450 1A2): > 5000 nM
inhibition (Tubulin (Sus scrofa)): Active
EC50 (A549 [3]): 800 nM
IC50 [8]: 470 nM
IC50 [9]: > 50000 nM
EC50 (Calu-1 [10]): 900 nM
SMILES: O=C(COc1ccc(-c2nc3ccccc3c(=O)[nH]2)cc1)Nc1cccc(Cl)c1
Activity (Calu-1 [1]): -0.8%
Activity (A549 [2]): 16%
Ratio (MDA-MB-468): 3.46
Activity (A549 [4]): 68%
Ratio (A549 [5]): 6.5
Ratio (A549 [6]): 0.75
Activity (A549 [7]): 70%
Activity (Calu-1 [11]): 0.7%
Activity (T47D [12]): 5.3%
Activity (A549 [13]): 10%
Ratio (A549 [14]): 1.07
Activity (T47D [15]): 0%
Ratio (T47D [16]): 12
